Results: article PMC2685149 (Nuclear medicine and biology, 2009)
Where “and” joins values, the source holds several entries; their conditions need not be identical. Identical values can stand only once. Bridge positions count the residues as written; N and C are the ends. Square brackets hold non-standard residues; d marks the D form. Peptide text beside a SMILES is read from it. * marks the point of attachment. DOTA = O=C(O)CN1CCN(CC(=O)O)CCN(CC(=O)*)CCN(CC(=O)O)CC1; Nle = CCCC[C@H](N)C(=O)O

Legend:
[1] = system: B16/F10 pulmonary melanoma metastases; settings: mouse, in vivo
[2] = Biodistribution in B16/F10 pulmonary metastatic melanoma-bearing C57 mice; format: in vivo, mouse; settings: C57, mouse, 0.037 MBq; for tissue uptake at 4 h / tissue uptake at 24 h / tissue uptake at 2 h: intravenous
In short: (§1)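 Lung metastases were induced in C57 mice by tail-vein injection of 0.2 million cultured B16/F10 cells and used 16 days later. Normal C57 mice served as comparators. Each mouse got 0.037 MBq of HPLC-purified 111In-labelled test peptide by tail vein. Groups of 5 were killed at 2, 4 and 24 h, and organs were weighed and gamma-counted. Blood was taken as 6.5% of body weight. Ratios compare metastatic-lung with normal-lung uptake.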

[3] = system: B16/F10 pulmonary metastatic melanoma-bearing C57 mice; assay: as above; format: in vivo, mouse; settings: 16 days post the cell injection
In short: as §1

[4] = Biodistribution in normal C57 mice; format: in vivo; settings: C57, mouse, 0.037 MBq, total radioactivity; for dose excreted: urine, percent injected dose, normal mice, Mean±SD, n=5
[5] = Stability in mouse serum; format: in vitro ADME; settings: 37°C, 24 h
[6] = system: B16/F10 melanoma cells; assay: Cellular internalization in B16/F10 cells; format: cell-based, murine; settings: after 2 h incubation, 25°C
In short: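 B16/F10 cells were washed with binding medium and incubated at 25°C for 20, 40, 60, 90 and 120 min (n=4) with about 200,000 cpm (0.019 pmol) of HPLC-purified 111In-labelled test peptide. Cells were rinsed with ice-cold PBS/BSA. Surface-bound activity was stripped with pH 4.5 acetate buffer (0.9% NaCl, 0.2% BSA). Cells were then lysed in 1 N NaOH for 5 min, and both fractions were gamma-counted.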

[7] = system: B16/F10 melanoma cells; assay: Cellular efflux in B16/F10 cells; format: cell-based, murine; settings: 2 h after incubating cells in culture media
In short: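 B16/F10 cells were loaded with the HPLC-purified 111In-labelled test peptide for 2 h at 25°C, then rinsed twice with ice-cold pH 7.4 0.2% BSA/0.01 M PBS. Release of radioactivity into the culture medium was then followed. At 20, 40, 60, 90 and 120 min, cell-surface and intracellular activities were collected separately and gamma-counted.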

[8] = system: flank B16/F1 murine melanoma; settings: cited from earlier work
[9] = intestine, iv, total radioactivity
[10] = lung/blood, iv, total radioactivity
[11] = lung/kidney, iv, total radioactivity
[12] = lung/liver, iv, total radioactivity
[13] = lung/muscle, iv, total radioactivity

CCCC[C@@H]1NC(=O)[C@@H](NC(=O)[C@H](CCC(=O)O)NC(=O)CNC(=O)CN2CCN(CC(=O)O)CCN(CC(=O)O)CCN(CC(=O)O)CC2)CCCCNC(=O)C[C@@H](C(N)=O)NC(=O)[C@H](C(C)C)NC(=O)[C@@H]2CCCN2C(=O)[C@H](CCCNC(=N)N)NC(=O)CNC(=O)[C@H](Cc2c[nH]c3ccccc23)NC(=O)[C@H](CCCNC(=N)N)NC(=O)[C@@H](Cc2ccccc2)NC(=O)[C@H](Cc2c[nH]cn2)NC(=O)[C@H](CCC(=O)O)NC1=O [^111In-DOTA-GlyGlu-CycMSH, ^111In-labeled 1,4,7,10-Tetraazacyclododecane-1,4,7,10-tetraacetic acid-Gly-Glu-c[Lys-Nle-Glu-His-DPhe-Arg-Trp-Gly-Arg-Pro-Val-Asp], metal not drawn] ({DOTA}-GEK[Nle]EH[dF]RWGRPVD-NH2; lactam 3-14; C-terminus assumed)
accumulation of activity in normal organs in whole-body SPECT/CT image [1]: extremely low | tissue uptake dose at 2 h [2, 9]: 7.7 ± 2.05 %ID | tissue uptake dose at 4 h [2, 9]: 5.97 ± 0.48 %ID | tissue uptake dose at 24 h [2, 9]: 0.11 ± 0.03 %ID | tissue uptake at 4 h ([2]; kidneys, total radioactivity): 14.5 ± 0.21 %ID/g | tissue uptake at 24 h ([2]; kidneys, total radioactivity): 15.1 ± 0.86 %ID/g | tissue uptake at 4 h ([2]; liver, total radioactivity): 0.45 ± 0.05 %ID/g | tissue uptake at 4 h ([2]; lung): 1.83 ± 0.12 %ID/g | tissue uptake at 24 h ([2]; lung): 0.29 ± 0.06 %ID/g | tissue to tissue ratio at 2 h [2, 10]: 16.7 | tissue to tissue ratio at 4 h [2, 10]: 61 | tissue to tissue ratio at 24 h [2, 10]: 9.67 | tissue to tissue ratio at 2 h [2, 11]: 0.12 | tissue to tissue ratio at 4 h [2, 11]: 0.13 | tissue to tissue ratio at 2 h [2, 12]: 4.76 | tissue to tissue ratio at 4 h [2, 12]: 4.07 | tissue to tissue ratio at 24 h [2, 12]: 2.23 | tissue to tissue ratio at 2 h [2, 13]: 50 | tissue to tissue ratio at 4 h [2, 13]: 61 | tissue to tissue ratio at 24 h [2, 13]: 9.67 | tissue uptake at 2 h ([2]; skin, total radioactivity): 0.26 ± 0.22 %ID/g | tissue uptake at 4 h ([2]; skin, total radioactivity): 0.36 ± 0.08 %ID/g | tissue uptake at 2 h ([2]; spleen, total radioactivity): 0.26 ± 0.07 %ID/g | uptake in metastatic melanoma-bearing lung relative to normal lung ([3]; 2 h post-injection): 25.0 times | uptake in metastatic melanoma-bearing lung relative to normal lung ([3]; 4 h post-injection): 36.6 times | uptake in metastatic melanoma-bearing lung relative to normal lung ([3]; 24 h post-injection): 9.7 times | tissue uptake dose at 2 h ([4]; intestine, iv): 7.08 ± 1.54 %ID | tissue uptake dose at 4 h ([4]; intestine, iv): 4.65 ± 0.85 %ID | tissue uptake dose at 24 h ([4]; intestine, iv): 0.11 ± 0.08 %ID | tissue uptake at 2 h ([4]; kidneys, intravenous): 14.1 ± 2.23 %ID/g | tissue uptake at 24 h ([4]; kidneys, intravenous): 13.5 ± 1.48 %ID/g | tissue uptake at 4 h ([4]; liver, intravenous): 0.38 ± 0.01 %ID/g | tissue to tissue ratio at 24 h ([4]; lung and muscle, iv): 1.5 | tissue to tissue ratio at 2 h ([4]; lung/blood, iv): 8 | tissue to tissue ratio at 4 h ([4]; lung/blood, iv): 2.5 | tissue to tissue ratio at 24 h ([4]; lung/blood, iv): 1 | tissue to tissue ratio at 2 h ([4]; lung/kidney, iv): 0.01 | tissue to tissue ratio at 4 h ([4]; lung/kidney, iv): 0.01 | tissue to tissue ratio at 4 h ([4]; lung/liver, iv): 0.13 | tissue to tissue ratio at 24 h ([4]; lung/liver, iv): 0.25 | tissue to tissue ratio at 2 h ([4]; lung/muscle, iv): 2.67 | tissue to tissue ratio at 4 h ([4]; lung/muscle, iv): 1.67 | tissue uptake at 4 h ([4]; skin, intravenous): 0.23 ± 0.08 %ID/g | tissue uptake at 2 h ([4]; stomach, intravenous): 0.14 ± 0.07 %ID/g | dose excreted ([4]; iv, 2 h post-injection): 84.7 ± 1.97% | dose excreted ([4]; iv, 4 h post-injection): 89 ± 0.92% | dose excreted ([4]; iv, 24 h post-injection): 96.06 ± 0.53% | stability in mouse serum [5]: stable | activity internalized in the cells [6]: 79.7±10.1% | activity remained inside the cells (efflux) [7]: 90.6±5.3% and ~90% | tumor uptake ([8]; 2 h post-injection, flank B16/F1 murine melanoma-bearing mouse model): 10.40±1.40 % ID/g | reduction of renal uptake by negatively-charged -Gly-Glu- linker ([8]; 4 h post-injection, without affecting the tumor uptake): 44%
